Results taken from article PMC5485419 (Theranostics, 2017).
≈ marks a conversion by molar mass, not a printed value.

How the values were obtained:
COX-1 (ovine) = target: T1, COX-1 (ovine) (Ovis aries, UniProt P05979); test: COX Fluorescent Inhibitor Screening Assay, COX-1; format: biochemical
T1 sequence (P05979 25-600): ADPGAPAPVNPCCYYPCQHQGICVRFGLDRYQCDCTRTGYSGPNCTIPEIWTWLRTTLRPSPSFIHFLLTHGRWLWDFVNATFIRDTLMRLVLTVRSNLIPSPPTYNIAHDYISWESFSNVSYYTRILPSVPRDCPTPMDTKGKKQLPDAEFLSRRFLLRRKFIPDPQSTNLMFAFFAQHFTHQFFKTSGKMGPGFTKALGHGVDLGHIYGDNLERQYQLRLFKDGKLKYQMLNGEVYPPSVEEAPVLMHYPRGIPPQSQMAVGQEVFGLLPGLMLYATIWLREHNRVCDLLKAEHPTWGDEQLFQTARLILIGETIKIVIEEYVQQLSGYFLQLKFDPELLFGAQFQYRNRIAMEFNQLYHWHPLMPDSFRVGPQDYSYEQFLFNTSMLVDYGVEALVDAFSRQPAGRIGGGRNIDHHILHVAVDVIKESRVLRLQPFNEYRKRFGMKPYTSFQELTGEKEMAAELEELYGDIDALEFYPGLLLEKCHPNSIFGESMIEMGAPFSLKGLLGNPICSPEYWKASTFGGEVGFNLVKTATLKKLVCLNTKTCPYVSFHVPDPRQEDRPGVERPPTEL
Summary of the method: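 The kit's peroxidase read-out was used: PGG2 converts ADHP to resorufin, read at excitation 530-540 nm and emission 585-595 nm. Ovine COX-1 was mixed with inhibitor, heme, fluorometric substrate and assay buffer. Arachidonic acid started the reaction, and plates were read exactly 2 min later at room temperature. No-enzyme blanks and no-inhibitor controls were included, and each compound was run in triplicate.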

[1] = In vitro FLS cell toxicity assay; format: cell-based; conditions: Sprague Dawley, rat
Summary of the method: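 FLS cells from adjuvant-arthritic rat joints, in MEM with 10 % fetal calf serum at 37 °C and 5 % CO2, were seeded at 1.0×10^5/well and grown overnight. Cells were treated with six concentrations for 48 h, then given 20 µl MTT (5 mg/ml) for 4 h. Formazan was dissolved in DMSO and A490 read. Viability is relative to untreated cells, in triplicate; IC50 was read from the curves.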

[2] = tested on: IL-1 and TNFα production by FLS cells; test: Determination of IL-1 and TNF-α in FLS cell supernatants; format: cell-based, rat; conditions: 0.355 mg/ml, 48 h, compared with the untreated control group
Summary of the method: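 Rat FLS cells, isolated from synovial tissue of adjuvant-arthritic rats, were seeded at 1×10^5/well in MEM with 10 % fetal calf serum (37 °C, 5 % CO2) and grown overnight. They were then exposed to test compound at 0.355 mg/ml for 48 h. Supernatant cytokines were measured by ELISA against untreated cells, in triplicate (n = 3), with one-way ANOVA.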

FLS cells = test: Apoptosis detection in FLS cells; format: cell-based, rat; conditions: all at 0.4 mg/ml Ket, 48 h, versus untreated groups
Summary of the method: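 FLS cells were taken from arthritis-affected rat joints and grown in MEM with 10 % fetal calf serum at 37 °C under 5 % CO2. Cells were seeded at 1 × 10^6 per well, grown overnight, and exposed to the test compound (0.016-0.71 mg/ml) for 48 h. They were then trypsinised, washed, and resuspended at ∼1×10^6 cells/mL in annexin-binding buffer. Alexa Fluor 488 annexin V and PI were added for 15 min at room temperature before immediate flow cytometry.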

In vitro release profile = format: physicochemical; conditions: non-gelled solution controls, 37 °C, PBS pH 7.4, dialysis bags
Summary of the method: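 Samples of 200 μL at 4 mg/ml (gels, non-gelled conjugate solutions and parent drug) were dialysed (MWCO 800-1000) against PBS pH 7.4 at 37 °C. The 200 μL release medium was sampled and refreshed at set times. Released conjugate was quantified by C18 HPLC (30 °C; acetonitrile/0.1 % TFA gradient; 1.0 mL/min) at 260 nm.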

C[C@H](C(=O)O)c1cccc(C(=O)c2ccccc2)c1 [(S)-Ket, (S)-Ketoprofen]
IC50 (COX-1 (ovine)): 5.1 µM | IC50 at 48 h [1]: 159 µg/mL (≈ 625 µM) | IL-1 production by FLS cells [2]: trace amounts | TNFα production by FLS cells [2]: comparatively lower amount | Extent of apoptosis in FLS cells (FLS cells): greater degree of cell death than untreated groups | Time of drug release from solution (In vitro release profile): within a few hours
